We go through two compounds from ChEMBL document CHEMBL3124880, “4-(3-Chloro-5-(trifluoromethyl)pyridin-2-yl)-N-(4-methoxypyridin-2-yl)piperazine-1-carbothioamide (ML267), a potent inhibitor of bacterial phosphopantetheinyl transferase that attenuates secondary metabolism and thwarts bacterial growth” (J Med Chem, 2014).

Experiment [1] can be described thus: Inhibition of AcpS-PPTase (unknown origin). The method in brief: (§1)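 AcpS-PPTase at 100 nM final in 50 mM HEPES-Na pH 7.6, 10 mM MgCl2, 0.01% Nonidet P-40, 0.01% BSA; compound preincubated 15 min at room temperature, then rhodamine-CoA (5 μM final) and BHQ-2-YbbR (12.5 μM final) added. Fluorescence read (525 ex/598 em) at start and after 60 min; difference gives rate.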

Experiment [2] deals with Bacillus subtilis. Briefly: Reversible inhibition of Bacillus subtilis Sfp-PPTase using rhodamine-CoA/FITC-YbbR as substrate assessed as residual enzyme activity at IC90 preincubated for 30 mins followed by 100 fold dilution and addition of substrate by fluorescence assay.
A short description of experiment [3]: Inhibition of Bacillus subtilis Sfp-PPTase using rhodamine-CoA/BHQ-2-YbbR as substrate preincubated for 15 mins followed by substrate addition by HTS assay.
For experiment [4], the system named is Bacillus subtilis. Nature of the experiment: Inhibition of Bacillus subtilis Sfp-PPTase using CoA/apo-ACP as substrate preincubated for 10 mins followed by substrate addition measured after 30 mins by PAGE analysis. The method, boiled down: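 Compound in DMSO added to Sfp at 26.6 nM (in a 1.33× enzyme solution) in HEPES-Na pH 7.6 with MgCl2, NP-40 and BSA, and held 10 min. Reaction started with rhodamine-CoA and apo-actinorhodin-ACP, each 50 μM in a 4× substrate solution. After 30 min at room temperature, quenched with urea/EDTA and resolved by native 20% PAGE.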

In experiment [5] the test system is Bacillus subtilis. Briefly: Antibacterial activity against Bacillus subtilis HM489 assessed as cellular ATP content after 5 hrs by BacTiter-Glo assay. The experiment is classed as functional, organism-based. The note with it: HM489, 5 h.
Experiment [6] has as its system Bacillus subtilis. Nature of the experiment: Inhibition of Bacillus subtilis AcpS-PPTase. The method, boiled down: (§2)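 qHTS fluorescence assay in 50 mM HEPES-Na pH 7.6, 10 mM MgCl2, 0.01% NP-40, 0.01% BSA. Final enzyme 15 nM Sfp or 100 nM AcpS. Enzyme preincubated with compound 15 min at room temperature, then rhodamine-CoA 5 μM and BHQ-2-YbbR 12.5 μM (final) added. Fluorescence (525 ex/598 em) read at start and after 30 min (Sfp) or 60 min (AcpS); the difference gives the rate. Eight concentrations from 3.6 nM to 114 μM, run in triplicate.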

Experiment [7] is described as follows: Non-competitive inhibition of Bacillus subtilis Sfp-PPTase using CoA/ActACP as substrate preincubated for 10 mins followed by substrate addition measured after 30 mins by HPLC analysis.
In experiment [8] the test system is Bacillus subtilis. Nature of the experiment: Inhibition of Bacillus subtilis Sfp-PPTase. The method in brief: as §2
A short description of experiment [9]: Inhibition of Bacillus subtilis AcpS-PPTase using rhodamine-CoA/BHQ-2-YbbR as substrate preincubated for 15 mins followed by substrate addition by HTS assay. The method in brief: as §1
The subject of the next experiment is HepG2. Nature of the experiment: Cytotoxicity against human HepG2 cells assessed as cellular ATP content after 48 hrs by CellTiter-Glo assay. The class given is cell-based. The conditions noted are these: HepG2, 48 h. The method in brief:
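HepG2 cells exposed to compound; viability read as cellular ATP by luciferase-coupled CellTiter-Glo.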

Active and inactive are the calls of the source. The calls are words filed in the database; no cut-off is given here.

In experiment [1], `CSC(Cc1ccc(Cl)cc1)C(=O)Nc1ccc(Cl)cc1C(=O)O` (stereo not given) came in with a half-maximal inhibitory concentration (IC50) of 1400 nM.
For the compound `Cc1ccnc(NC(=S)N2CCN(c3cccc(C(F)(F)F)c3)CC2)c1`, the inhibition entry in the experiment on Bacillus subtilis [2], with Bacillus subtilis [6] and in the experiment with Bacillus subtilis [8] was “Active” throughout. Besides, the IC50 was found to be 780 nM in experiment [3]; 9800 nM with Bacillus subtilis [5]; 300 nM in [7]; 4600 nM in experiment [9]; 14000 nM in the experiment with HepG2. In addition, the inhibition result with Bacillus subtilis [4] was “Dose-dependent effect”.
